# Screens deposited in PubChem BioAssay by Broad Institute.
# Pf Dd2 inh – P. falciparum Dd2 growth inhibitors, primary screen, SYBR Green fluorescence, single dose replicates | hit rate 2.3% among 94,000 | activity change, % at 10 µM | 72 h; hits give low values; in the data active = activity change below about -80%; inconclusive = no clear call, values can overlap the other calls
# GASC1 inh – inhibitors of GASC-1 (KDM4C) histone demethylase, primary screen, biochemical, single concentration HTS; AID 720574, 2013; GST-KDM4C 2-372, H3K9me3 peptide, LANCE TR-FRET; inhibition, % at 12.5 µM; Lysine-specific demethylase 4C (Homo sapiens), Q9H3R0; hit rate 0.15% among 96,000;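 active = mean replicate inhibition above about 25%, with at least 55% of replicates also reaching it, limit read from the data, passing the limit was not always enough; inconclusive = only one of those two conditions met; inactive = neither condition met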
#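 System – N-terminal GST-fused human GASC-1 (KDM4C) fragment, residues 2-372 · Input – enzyme final amount 10 nM · Technique – LANCE TR-FRET, Eu antibody, ULight-streptavidin, EDTA, ex 340 nm, em 618/671 nm · Medium – HEPES buffer, pH 7.5, plus ascorbate · Incubation – enzyme reaction 30 min, then detection 60 min, both room temperature · Reagent – H3K9me3 peptide with Fe(II)/2OG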
# IDH1 R132H inh – inhibitors of IDH1 R132H reductase, primary screen, biochemical, plate reader, single point; diaphorase/resazurin fluorescence, 60 min; inhibition, % at 10 µM; hit rate 0.18% among 70,000; AID 624101, 2012; in the data active = inhibition above about 34%; inconclusive = no clear call, values can overlap the other calls; inactive = below about 11%;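 note: 0% = DMSO and 100% = no enzyme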
# Target sequence (O75874 whole entry R132H): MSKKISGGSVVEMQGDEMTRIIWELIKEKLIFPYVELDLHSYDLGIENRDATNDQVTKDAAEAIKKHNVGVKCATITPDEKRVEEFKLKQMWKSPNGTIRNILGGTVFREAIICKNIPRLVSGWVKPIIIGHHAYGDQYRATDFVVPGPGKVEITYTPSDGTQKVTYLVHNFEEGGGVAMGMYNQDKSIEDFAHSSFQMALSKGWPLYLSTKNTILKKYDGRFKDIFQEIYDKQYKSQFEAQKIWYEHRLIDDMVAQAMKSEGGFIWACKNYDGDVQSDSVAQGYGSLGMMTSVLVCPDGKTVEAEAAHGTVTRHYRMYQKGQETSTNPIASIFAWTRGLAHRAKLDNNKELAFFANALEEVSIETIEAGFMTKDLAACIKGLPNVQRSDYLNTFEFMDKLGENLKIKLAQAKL
# T cruzi growth-1 – T. cruzi intracellular proliferation inhibitors, primary screen, cell-based, beta-gal Tulahuen parasites, NIH3T3 host, luminescence. hit rate 5.9% among 77,000. T. cruzi beta-gal in NIH3T3, GalScreen luminescence, 90 h. inhibition, % at 8.34 µM. AID 624255, 2012;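 active = mean inhibition above about 93%, with at least 55% of replicates each passing it, limit read from the data, passing the limit was not always enough; inconclusive = only one of those two conditions holds; inactive = neither condition holds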
# T cruzi growth-2 – T. cruzi intracellular proliferation inhibitors, confirmation, cell-based, NIH3T3 host, beta-gal parasite, luminescence, cherry-pick; shares compounds with T cruzi growth-1; T. cruzi beta-gal in NIH3T3, GalScreen luminescence, 90 h; inhibition, % at 8.35 µM; hit rate 72% among 5,600; AID 651739, 2012;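 active = mean replicate inhibition above about 95% and at least 55% of replicates individually reaching it, limit read from the data; inconclusive = only one of the two criteria is met; inactive = neither criterion is met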
# T cruzi growth-3 – inhibitors of intracellular T. cruzi replication, confirmation, NIH3T3 host cells, beta-gal parasites, cherry-pick, set 2; shares compounds with T cruzi growth-1; T. cruzi beta-gal in NIH3T3, GalScreen luminescence, 90 h; inhibition, % at 2.09 µM; hit rate 21% among 5,600; AID 651740, 2012;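 active = mean inhibition above about 95%, with at least 55% of replicates also reaching it, limit read from the data; inconclusive = meets just one of the two conditions; inactive = meets neither condition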;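 note: plate controls were neutral control median for no effect and positive control median for full effect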
# 3T3 cytotox – cytotoxicity in mouse NIH/3T3 fibroblasts, confirmation, cytotoxicity control for T. cruzi proliferation inhibitor project, cell-based, cherry-pick, single point; shares compounds with T cruzi growth-1; NIH/3T3 viability, CellTiter-Glo ATP luminescence, 90 h; cytotoxicity (signal decrease), % at 8.35 µM; hit rate 14% among 5,600; AID 651742, 2012;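 active = mean signal decrease across replicates above about 35% based on untreated-well scatter, with enough replicates individually passing, limit read from the data; inconclusive = no rule stated though some were filed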;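 note: 0% = median of neutral control wells and 100% = median of positive control wells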
# 3T3 cytotox 2 – NIH/3T3 fibroblast cytotoxicity, confirmation, cytotoxicity control, cell-based, cherry-pick, single point, set 2. shares compounds with T cruzi growth-1. NIH/3T3 viability, CellTiter-Glo ATP luminescence, 90 h. inhibition, % at 24.9 µM. hit rate 56% among 5,600;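 active = mean loss of cell viability signal at or above a set limit, and enough replicates individually reaching it; inconclusive = meets only the mean limit or only the replicate share; inactive = meets neither condition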;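 note: 0% = median of neutral control wells and 100% = median of positive control wells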
# An asterisk follows results filed as active; ? = inconclusive; nt = not tested or not shown. Most compounds without a hit are left out; they make up all but 5.8% or so of the library.
SMILES,Pf Dd2 inh,GASC1 inh,IDH1 R132H inh,T cruzi growth-1,T cruzi growth-2,T cruzi growth-3,3T3 cytotox,3T3 cytotox 2
O=C(c1ccc2c(c1)OCO2)N1CCCCN2[C@H](CO)[C@H](c3ccc(-c4ccccc4)cc3)[C@@H]2C1,-49,0,nt,57,nt,nt,nt,nt
C[C@H]1CN([C@@H](C)CO)S(=O)(=O)c2ccc(C#Cc3ccc(F)cc3)cc2O[C@@H]1CN(C)C(=O)c1ccccn1,-66,-1,nt,?,102*,29,1,52*
COC(=O)c1ccc(Cl)c(NC(=O)CN(c2cccc(Cl)c2)S(C)(=O)=O)c1,nt,nt,3,nt,nt,nt,nt,nt
C[C@@H]1CCCCO[C@@H](CN(C)S(=O)(=O)c2ccc(Cl)cc2)[C@H](C)CN([C@H](C)CO)C(=O)c2cc(NC(=O)Nc3ccc4c(c3)OCO4)ccc2O1,-72,-1,nt,106*,106*,112*,9,-6
O=C(Cn1ccc([N+](=O)[O-])n1)N1CCOCC1,nt,nt,0,nt,nt,nt,nt,nt
C[C@H](CO)N1C[C@H](C)[C@H](CN(C)C(=O)Nc2cc(F)ccc2F)Oc2cc(C#CC3CC3)ccc2S1(=O)=O,-64,-3,nt,117*,112*,45,4,25
COc1cccc(S(=O)(=O)N(C)C[C@@H]2Oc3ncc(/C=C/c4ccccc4)cc3C(=O)N([C@H](C)CO)C[C@@H]2C)c1,-58,-1,0,106*,105*,73,?,77*
CCCNC(=O)N1[C@H](CN(C)C(C)=O)[C@@H](c2ccc(C3=CCCC3)cc2)[C@@H]1CO,4,3,nt,?,-9,-21,-2,2
CCN(CC(=O)Nc1ccc(C(F)(F)F)cc1)S(=O)(=O)c1ccc2ccccc2c1,nt,nt,0,nt,nt,nt,nt,nt
COc1ccc(NC(=O)N(C)C[C@@H]2Oc3ncc(C#Cc4ccc(C(F)(F)F)cc4)cc3C(=O)N([C@H](C)CO)C[C@@H]2C)cc1,-73,-1,-1,108*,101*,?,10,104*
C[C@@H]1CN([C@H](C)CO)C(=O)c2cccc(NC(=O)Nc3ccc(C(F)(F)F)cc3)c2O[C@H]1CN(C)Cc1ccc(C(F)(F)F)cc1,32,1,-5,62,nt,nt,nt,nt
O=C(c1ccc(F)cc1)N1CCCCN2[C@@H](CO)[C@@H](c3ccc(C#CC4(O)CCCC4)cc3)[C@@H]2C1,2,0,nt,?,80,4,-4,5
Cc1nn(CC(=O)Nc2ccc(O)cc2)c(C)c1[N+](=O)[O-],nt,nt,0,nt,nt,nt,nt,nt
C[C@@H]1CN([C@@H](C)CO)C(=O)c2cc(C#Cc3cccc(F)c3)cnc2O[C@H]1CN(C)C(=O)c1ccccc1F,-77,-1,1,110*,109*,47,21,25
C[C@@H]1CN([C@@H](C)CO)C(=O)c2cc(NS(=O)(=O)c3ccc(Cl)cc3)ccc2O[C@@H](C)CCCCO[C@H]1CN(C)S(=O)(=O)c1ccc(Cl)cc1,-31,-1,0,111*,108*,79,22,-2
C[C@@H]1CN([C@@H](C)CO)C(=O)c2cccc(NC(=O)Nc3ccc(C(F)(F)F)cc3)c2O[C@@H]1CN(C)Cc1ccc(Oc2ccccc2)cc1,-72,nt,nt,124*,87,111*,60*,105*
C[C@@H]1CCCCO[C@H](CN(C)S(=O)(=O)c2ccc(F)cc2)[C@H](C)CN([C@@H](C)CO)C(=O)c2cc(NC(=O)Nc3ccc(F)cc3)ccc2O1,-69,-1,nt,?,100*,93,-7,-11
O=C(C1CCCC1)N1CCCCN2[C@H](CO)[C@H](c3ccc(-c4cccc(F)c4)cc3)[C@H]2C1,-30,nt,nt,118*,108*,75,8,102*
C[C@@H]1CCCCO[C@@H](CN(C)C(=O)Nc2ccccc2)[C@@H](C)CN([C@H](C)CO)C(=O)c2cc(NC(=O)NC3CCCCC3)ccc2O1,9,0,1,23,nt,nt,nt,nt
C[C@H]1CN([C@@H](C)CO)S(=O)(=O)c2ccc(/C=C/c3ccccc3)cc2O[C@@H]1CN(C)Cc1cncnc1,-68,1,0,122*,100*,104*,69*,97*
O=C(COc1ccc2ccccc2c1)Nc1cccc(NC(=O)c2ccc(Cl)cc2Cl)c1,nt,nt,0,nt,nt,nt,nt,nt
N#C[C@@H]1[C@@H](c2ccc(-c3cccc(F)c3)cc2)[C@H](CO)N1C(=O)NC1CCCC1,-62,-1,nt,97*,105*,95,24,38*
COc1ccc(-c2nc(SCC(=O)Nc3cccc(F)c3)n[nH]2)cc1,nt,nt,0,nt,nt,nt,nt,nt
Cc1ccc(C2=CC(c3ccccc3)SC(N)=N2)cc1 (configuration not stated),nt,nt,1,nt,nt,nt,nt,nt
O=C(Nc1ccc(F)cc1)N1CCCCN2[C@@H](CO)[C@@H](c3ccc(C#Cc4ccccc4)cc3)[C@@H]2C1,-78,-4,nt,121*,108*,115*,118*,105*
C[C@H](CO)N1C[C@H](C)[C@H](CN(C)Cc2ccc(Oc3ccccc3)cc2)Oc2c(NC(=O)Nc3cccc4ccccc34)cccc2C1=O,-78,-5,-1,98*,99*,109*,19,?
COc1ccc(S(=O)(=O)N(C)C[C@@H]2OCCCC[C@H](C)Oc3ccc(NS(=O)(=O)c4ccc(F)cc4)cc3C(=O)N([C@@H](C)CO)C[C@@H]2C)cc1,-53,0,nt,118*,108*,40,-27,-8
C[C@@H]1CN([C@H](C)CO)C(=O)c2cc(NC(=O)Nc3ccc(F)cc3)ccc2O[C@@H](C)CCCCO[C@@H]1CN(C)S(=O)(=O)c1ccccc1,-82*,17,10,103*,83,-13,-13,-3
COc1ccc(C2C(C(=O)Nc3ccccc3)=C(C)Nc3ncnn32)cc1O (configuration not stated),nt,nt,0,nt,nt,nt,nt,nt
CC(=O)OC1=C(C(=O)c2ccccc2)N(C)S(=O)(=O)c2ccccc21,nt,nt,-1,nt,nt,nt,nt,nt
